Laboratory results as given in ChEMBL document CHEMBL1153492, “Design, synthesis, and structure-activity relationships of 1,3-dihydrobenzimidazol-2-one analogues as anti-HIV agents” (Bioorg Med Chem, 2009).

Key:
[1] = target: Human immunodeficiency virus type 1 reverse transcriptase (Human immunodeficiency virus 1, UniProt Q72547); assay: Inhibition of HIV1 recombinant RNA-dependent DNA polymerase activity of reverse transcriptase assessed as incorporation of radioactive dTTP into poly(rA)/oligo(dT)
[2] = test system: Human immunodeficiency virus 1; assay: Antiviral activity against HIV1 3B infected in human MT4 cells assessed as reduction of virus-induced cytopathic effect after 5 days; type: functional, organism-based; conditions: Human immunodeficiency virus 1, 3B, MT4, 120 h
How it was run: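 MT-4 cells infected with HIV-1 IIIB at about 100-times the CCID50 per ml of cell suspension, plated and mixed with compound, then incubated at 37 °C for 5 days. Viable cell number was then determined. EC50 is the concentration that reduces virus-induced cytopathicity by 50%.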

[3] = Selectivity index, CC50 for human MT4 cells to EC50 for HIV1 3B; type: toxicity, cell-based; conditions: read-out: Ratio CC50/EC50
[4] = Cytotoxicity against human MT4 cells after 5 days; type: cell-based
How it was run: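 Run in MT-4 cells in parallel with the HIV-1 IIIB cytopathicity assay, with 37 °C incubation for 5 days and a read-out of viable MT-4 cell number.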

## O=C1CN(S(=O)(=O)c2c(Cl)cccc2Cl)c2cc(Cl)ccc2N1
[1]
  IC50: 1.67 µM
[2]
  EC50: 1.09 µM
[3]
  selectivity ratio: > 293
[4]
  CC50 at 120 h: > 319 µM

## O=C(CCl)Nc1ccc(Cl)cc1NS(=O)(=O)c1c(F)cccc1F
[1]
  IC50: 30.4 µM
[2]
  EC50: 6.96 µM
[3]
  selectivity ratio: 25
[4]
  CC50 at 120 h: 175 µM

## O=C(CCl)Nc1ccc(Cl)cc1NS(=O)(=O)c1cc(Cl)cc(Cl)c1
[1]
  IC50: 15.9 µM
[2]
  EC50: 8.99 µM
[3]
  selectivity ratio: > 32
[4]
  CC50 at 120 h: > 292 µM

## O=C1CN(S(=O)(=O)c2ccc(F)cc2)c2cc(Cl)ccc2N1
[1]
  IC50: > 40 µM
[2]
  EC50: > 172 µM
[3]
  selectivity ratio: < 1
[4]
  CC50 at 120 h: 172 µM

## N#Cc1cccc(S(=O)(=O)n2c(=O)[nH]c3ccc(Cl)cc32)c1
[1]
  IC50: 0.36 µM
[2]
  EC50: 0.149 µM
[3]
  selectivity ratio: 1360
[4]
  CC50 at 120 h: 205 µM

## O=c1[nH]c2ccc(Cl)cc2n1S(=O)(=O)c1cc(Cl)cc(Cl)c1
[1]
  IC50: 0.003 µM
[2]
  EC50: 0.048 µM
[3]
  selectivity ratio: 3740
[4]
  CC50 at 120 h: 179 µM

## O=c1[nH]c2ccc(Cl)cc2n1S(=O)(=O)c1ccc(F)cc1
[1]
  IC50: > 40 µM
[2]
  EC50: 36 µM
[3]
  selectivity ratio: ≥ 10
[4]
  CC50 at 120 h: ≥ 355 µM

## N#Cc1cccc(S(=O)(=O)Nc2cc(Cl)ccc2NC(=O)CCl)c1
[1]
  IC50: 284 µM
[2]
  EC50: > 156 µM
[3]
  selectivity ratio: < 1
[4]
  CC50 at 120 h: > 156 µM

## Cc1ccnc2c1NC(=O)c1cccnc1N2C1CC1 [NEVIRAPINE]
[4]
  CC50 at 120 h: > 15 µM

## Cc1cc(C)cc(S(=O)(=O)N2CC(=O)Nc3ccc(Cl)cc32)c1
[1]
  IC50: > 40 µM
[2]
  EC50: 0.1 µM
[3]
  selectivity ratio: 782
[4]
  CC50 at 120 h: 80.6 µM

## O=C1CN(S(=O)(=O)c2cc(F)cc(F)c2)c2cc(Cl)ccc2N1
[1]
  IC50: > 40 µM
[2]
  EC50: 14 µM
[3]
  selectivity ratio: 13
[4]
  CC50 at 120 h: 187 µM

## O=c1[nH]c2ccc(Cl)cc2n1S(=O)(=O)c1cccc(F)c1
[1]
  IC50: 0.132 µM
[2]
  EC50: 0.043 µM
[3]
  selectivity ratio: 2960
[4]
  CC50 at 120 h: 128 µM

## O=c1[nH]c2ccc(Cl)cc2n1S(=O)(=O)c1c(Cl)cccc1Cl
[1]
  IC50: > 100 µM
[2]
  EC50: 1.52 µM
[3]
  selectivity ratio: > 218
[4]
  CC50 at 120 h: > 331 µM

## O=C1CN(S(=O)(=O)c2cc(Cl)cc(Cl)c2)c2cc(Cl)ccc2N1
[1]
  IC50: > 40 µM
[2]
  EC50: 26.7 µM
[3]
  selectivity ratio: > 8
[4]
  CC50 at 120 h: ≥ 206 µM

## O=C1Nc2ccc(Cl)cc2[C@@](C#CC2CC2)(C(F)(F)F)O1 [EFAVIRENZ]
[4]
  CC50 at 120 h: > 6 µM

## O=C1CN(S(=O)(=O)c2cccc(F)c2)c2cc(Cl)ccc2N1
[1]
  IC50: > 40 µM
[2]
  EC50: 7.04 µM
[3]
  selectivity ratio: 27
[4]
  CC50 at 120 h: 189 µM

## O=C(CCl)Nc1ccc(Cl)cc1NS(=O)(=O)c1c(Cl)cccc1Cl
[1]
  IC50: 32.7 µM
[2]
  EC50: 1.5 µM
[3]
  selectivity ratio: 107
[4]
  CC50 at 120 h: 160 µM

## Cc1cc(C)cc(S(=O)(=O)Nc2cc(Cl)ccc2NC(=O)CCl)c1
[1]
  IC50: 3.36 µM
[2]
  EC50: 0.047 µM
[3]
  selectivity ratio: 747
[4]
  CC50 at 120 h: 35.1 µM

## N#Cc1cccc(S(=O)(=O)N2CC(=O)Nc3ccc(Cl)cc32)c1
[1]
  IC50: > 40 µM
[2]
  EC50: ≥ 47.7 µM
[3]
  selectivity ratio: ≤ 4
[4]
  CC50 at 120 h: 186 µM

## O=C(CCl)Nc1ccc(Cl)cc1NS(=O)(=O)c1cc(F)cc(F)c1
[1]
  IC50: 27.8 µM
[2]
  EC50: 11.2 µM
[3]
  selectivity ratio: 16
[4]
  CC50 at 120 h: 179 µM

## O=c1[nH]c2ccc(Cl)cc2n1S(=O)(=O)c1ccccc1F
[1]
  IC50: 0.85 µM
[2]
  EC50: 0.23 µM
[3]
  selectivity ratio: > 1660
[4]
  CC50 at 120 h: > 383 µM

## O=C1CN(S(=O)(=O)c2ccccc2F)c2cc(Cl)ccc2N1
[1]
  IC50: > 40 µM
[2]
  EC50: 6.1 µM
[3]
  selectivity ratio: 32
[4]
  CC50 at 120 h: 197 µM

## O=C1CN(S(=O)(=O)c2c(F)cccc2F)c2cc(Cl)ccc2N1
[1]
  IC50: > 40 µM
[2]
  EC50: 20.7 µM
[3]
  selectivity ratio: 9
[4]
  CC50 at 120 h: 180 µM
